For six molecules, ED50/ED50(Taxol), ED50/ED50(Taxol) (dimensionless ratio) and ED50 results are on record in ChEMBL document CHEMBL1134472, “Synthesis and NMR-driven conformational analysis of taxol analogues conformationally constrained on the C13 side chain” (2001).

Calls of active or inactive are those of the source. No cut-off for these calls is given here.

One assay has as its system MCF7. In words: Cytotoxicity against MCF-7 cells with reference to taxol. In kind it is functional. The conditions noted are these: Homo sapiens. The essentials: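 Result is the test compound's ED50 in MCF7 cells divided by the paclitaxel ED50 from the same cytotoxicity assay.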
Assay [1] deals with Tubulin alpha chain (Sus scrofa) (UniProt P02550). In words: Tubulin binding with reference to taxol was determined by tubulin assembly assay. The essentials: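 Activity is the ED50 in a tubulin assembly assay, given as a ratio to the paclitaxel ED50 from the same assay.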
Sequence of Tubulin alpha chain (Sus scrofa) (P02550 whole entry, looked up): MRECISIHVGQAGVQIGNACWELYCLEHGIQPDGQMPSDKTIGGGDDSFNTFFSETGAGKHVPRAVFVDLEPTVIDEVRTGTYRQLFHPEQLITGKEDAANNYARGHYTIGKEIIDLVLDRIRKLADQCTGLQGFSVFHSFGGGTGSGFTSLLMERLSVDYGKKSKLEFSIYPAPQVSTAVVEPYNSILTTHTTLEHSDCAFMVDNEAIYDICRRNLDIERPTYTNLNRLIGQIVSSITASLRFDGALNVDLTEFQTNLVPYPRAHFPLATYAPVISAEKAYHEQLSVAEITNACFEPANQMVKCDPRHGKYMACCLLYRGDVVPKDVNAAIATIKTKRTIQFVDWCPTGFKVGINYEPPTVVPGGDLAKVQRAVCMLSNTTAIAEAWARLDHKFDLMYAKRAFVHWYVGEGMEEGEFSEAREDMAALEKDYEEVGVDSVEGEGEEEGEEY

Consider `CC(=O)O[C@H]1C(=O)[C@@]2(C)[C@H]([C@H](OC(=O)c3ccccc3)[C@]3(O)CC(OC(=O)[C@@]4(O)CCc5ccccc5[C@@H]4NC(=O)c4ccccc4)C(C)=C1C3(C)C)[C@]1(OC(C)=O)CO[C@@H]1C[C@@H]2O` (stereo not given in full), for which the ED50/ED50(Taxol) with MCF7 was found to be 333 dimensionless ratio. Also, the ED50/ED50(Taxol) (dimensionless ratio) in assay [1] was found to be 42.
For `CC(=O)O[C@@]12CO[C@@H]1C[C@H](O)[C@@]1(C)C(=O)[C@H](O)C3=C(C)C(OC(=O)[C@@]4(O)Cc5ccccc5[C@@H]4NC(=O)OC(C)(C)C)C[C@@](O)([C@@H](OC(=O)c4ccccc4)[C@H]21)C3(C)C` (stereo not given in full), the ED50/ED50(Taxol) (dimensionless ratio) in assay [1] was determined as 7.
Consider `CC(=O)O[C@H]1C(=O)[C@@]2(C)[C@H]([C@H](OC(=O)c3ccccc3)[C@]3(O)CC(OC(=O)[C@]4(O)Cc5ccccc5[C@@H]4NC(=O)c4ccccc4)C(C)=C1C3(C)C)[C@]1(OC(C)=O)CO[C@@H]1C[C@@H]2O` (stereo not given in full), for which the ED50/ED50(Taxol) in the assay with MCF7 was found to be 1600 dimensionless ratio. The ED50 entry in assay [1] is “inactive”.
Molecule `CC(=O)O[C@H]1C(=O)[C@@]2(C)[C@H]([C@H](OC(=O)c3ccccc3)[C@]3(O)CC(OC(=O)[C@@]4(O)Cc5ccccc5[C@@H]4NC(=O)c4ccccc4)C(C)=C1C3(C)C)[C@]1(OC(C)=O)CO[C@@H]1C[C@@H]2O` (stereo not given in full) displayed an ED50/ED50(Taxol) with MCF7 of 9 dimensionless ratio. In assay [1], the ED50/ED50(Taxol) (dimensionless ratio) was found to be 4.
The like results for `CC(=O)O[C@@]12CO[C@@H]1C[C@H](O)[C@@]1(C)C(=O)[C@H](O)C3=C(C)C(OC(=O)[C@@]4(O)CCc5ccccc5[C@@H]4NC(=O)OC(C)(C)C)C[C@@](O)([C@@H](OC(=O)c4ccccc4)[C@H]21)C3(C)C` (stereo not given in full) were, in that order, 239 dimensionless ratio and 30.
For the molecule `CC(=O)O[C@H]1C(=O)[C@@]2(C)[C@H]([C@H](OC(=O)c3ccccc3)[C@]3(O)C[C@H](OC(=O)[C@H](O)[C@@H](NC(=O)c4ccccc4)c4ccccc4)C(C)=C1C3(C)C)[C@]1(OC(C)=O)CO[C@@H]1C[C@@H]2O` [PACLITAXEL], the ED50/ED50(Taxol) in the assay on MCF7 amounted to 4 dimensionless ratio.
